Measured values as given in ChEMBL document CHEMBL1154695 (J Med Chem, 2009).

What was measured:
Hepatitis C virus = test: Antiviral activity against HCV by viral replicon assay; format: functional, Hepacivirus hominis
[1] = Chemical stability assessed as compound epimerization in potassium phosphate buffer of pH 7; format: physicochemical
In short: (§1)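 Start concentration 0.25 mg/mL, followed over time at pH 7 in water, pH 7 phosphate (0.05 M) or pH 9 borate (0.1 M). Aliquots were drawn at intervals and HPLC measured the parent and the P1-(R) epimer VRT-394. k_obs is the sum of the forward and reverse epimerization rate constants; relative rate is taken against pH 7 water.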

Plasma [2] = test: Stability in human plasma assessed as conversion to VRT-394 at 10 uM after 1 hr; format: ADME, cell-free; conditions: 1 µM, in the assay text read “1 uM” for “10 uM”
Plasma [3] = test: Stability in human plasma relative to telaprevir; format: ADME, cell-free
In short: (§2)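 Rat, dog or human plasma was preincubated at 37 °C and spiked from DMSO stock to a final 1 or 10 μM (final DMSO 1%), in triplicate with shaking. Control was 0.1 M potassium phosphate pH 7.4. Sampling was at 0–120 min (rat, dog) or 0–180 min (human, buffer). Samples were acidified, extracted with ethyl acetate and run on chiral LC-MS/MS (MRM). Epimerization was scored by initial rate and k_H/k_D.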

Plasma [4] = test: Stability in dog plasma relative to telaprevir; format: ADME, cell-free, Canis lupus familiaris; in short: as §2
Plasma [5] = test: Stability in rat plasma relative to telaprevir; format: ADME, cell-free; in short: as §2
[6] = Inhibition of HCV NS3/4A protease; set-up: species or system Hepacivirus hominis
[7] = Stability in potassium phosphate buffer of pH 7; format: physicochemical; in short: as §1
[8] = Stability in boric acid-potassium chloride buffer of pH 9; format: physicochemical; in short: as §1
[9] = Stability in rat plasma assessed as compound epimerization at 10 uM; format: ADME, cell-free; in short: as §2
[10] = Terminal half life in Sprague-Dawley rat at 10 mg/kg, po; format: ADME, organism-based; set-up: dose 10 mg/kg, route oral; conditions: in vivo, read-out: beta t1/2 (converted)
In short: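 Male Sprague-Dawley rats with cannulas received 10 mg/kg by gavage at 1 mg/mL (10 mL/kg) in a solid dispersion (HPMC-AS/SLS) taken up in 1% HPMC-AS and 10% vitamin E TPGS. Blood was drawn from 0.25 to 24 h into EDTA; plasma was acidified and assayed by LC/MS/MS. Parameters came from noncompartmental analysis.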

Plasma [11] = test: Stability in human plasma assessed as conversion to VRT-394 at 1 uM after 1 hr

SMILES	IC99 (Hepatitis C virus)	half-life [1]	Activity (Plasma [2])	Activity (Plasma [3])	Activity (Plasma [4])	Activity (Plasma [5])	Ki [6]	Activity [7]	Activity [8]	half-life at 10 µM [9]	half-life [10]	Activity (Plasma [11])
CCC[C@H](NC(=O)[C@@H]1[C@H]2CCC[C@H]2CN1C(=O)[C@@H](NC(=O)[C@@H](NC(=O)c1cnccn1)C1CCCCC1)C(C)(C)C)C(=O)C(=O)NC1CC1	3.3 µM	35 h	35%	–	–	–	–	–	–	–	–	–
[2H][C@@](CCC)(NC(=O)[C@@H]1[C@H]2CCC[C@H]2CN1C(=O)[C@@H](NC(=O)[C@@H](NC(=O)c1cnccn1)C1CCCCC1)C(C)(C)C)C(=O)C(=O)NC1CC1	4 µM	–	–	Stable	Stable	Stable	20 nM	Stable	Stable	> 4 h	1.5 h	10%
CCC[C@@H](NC(=O)[C@@H]1[C@H]2CCC[C@H]2CN1C(=O)[C@@H](NC(=O)[C@@H](NC(=O)c1cnccn1)C1CCCCC1)C(C)(C)C)C(=O)C(=O)NC1CC1	–	–	–	–	–	–	> 1000 nM	–	–	–	–	–
